Data from ChEMBL document CHEMBL1275487, “Reduced biocide susceptibility in Candida albicans biofilms” (Antimicrob Agents Chemother, 2008).

Experiments:
[1] = test system: Candida parapsilosis; assay: Antifungal activity against Candida parapsilosis 5986 grown as planktonic cells by CLSI method; type: functional
Method in brief: (§1)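 Planktonic biocide MICs were determined by CLSI broth microdilution using CLSI endpoints, with the standard CLSI inoculum (0.5 × 10^3 to 2.5 × 10^3 CFU/ml) in RPMI-MOPS. Triplicate, two occasions.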

[2] = test system: Candida albicans; assay: Antifungal activity against Candida albicans K1 grown as planktonic cells using 10^6 to 10^7 cells by CLSI method; type: functional, organism-based
Method in brief: (§2)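 Planktonic susceptibility was tested by the CLSI method with the inoculum raised to the mature-biofilm cell density (10^6 to 10^7 cells/well) in RPMI-MOPS. EC50 and EC80 values were derived. Triplicate, two occasions.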

[3] = test system: Candida parapsilosis; assay: Antifungal activity against Candida parapsilosis 5986 grown as planktonic cells using 10^6 to 10^7 cells by CLSI method; type: functional, organism-based; method in brief: as §2
[4] = test system: Nakaseomyces glabratus; assay: Antifungal activity against Candida glabrata 5740 grown as planktonic cells using 10^6 to 10^7 cells by CLSI method; type: functional, organism-based; method in brief: as §2
[5] = test system: Candida albicans; assay: Antifungal activity against Candida albicans K1 grown as planktonic cells by CLSI method; type: functional; method in brief: as §1
[6] = test system: Candida albicans; assay: Antifungal activity against Candida albicans DAY 185 assessed as decrease mature biofilm burden after 24 hrs by XTT reduction assay; type: functional, organism-based
Method in brief: (§3)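 Biofilms formed in 96-well polystyrene plates in RPMI-MOPS, inoculum 10^6 to 10^7 cells/well, 24 h at 30°C, then washed twice with PBS. Biocides were added with fresh medium to the 24 h mature biofilms (H2O2 1 to 1,000 mM; EtOH 0.05 to 50%; SDS 0.0004 to 0.4%). After a further 24 h at 30°C, metabolic activity was read by XTT reduction. EC50 and EC80 are the concentrations giving 50% and 80% reduction in OD versus no-drug controls. Triplicate, two occasions.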

[7] = test system: Candida parapsilosis; assay: Antifungal activity against Candida parapsilosis 5986 assessed as decrease mature biofilm burden after 24 hrs by XTT reduction assay; type: functional, organism-based; method in brief: as §3
[8] = test system: Candida albicans; assay: Antifungal activity against Candida albicans K1 assessed as decrease mature biofilm burden after 24 hrs by XTT reduction assay; type: functional, organism-based; method in brief: as §3
[9] = test system: Candida albicans; assay: Antifungal activity against Candida albicans DAY 185 grown as planktonic cells by CLSI method; type: functional; method in brief: as §1
[10] = test system: Candida albicans; assay: Antifungal activity against Candida albicans DAY 185 grown as planktonic cells using 10^6 to 10^7 cells by CLSI method; type: functional, organism-based; method in brief: as §2
[11] = test system: Candida albicans; assay: Antifungal activity against Candida albicans DAY 185 assessed as inhibition of biofilm formation after 24 hrs by XTT reduction assay; type: functional, organism-based
Method in brief: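 Biocides were added to the wells at the time of inoculation in 96-well polystyrene plates (RPMI-MOPS, 10^6 to 10^7 cells/well) and incubated 24 h at 30°C (H2O2 1 to 1,000 mM; EtOH 0.05 to 50%; SDS 0.0004 to 0.4%). XTT reduction was then read. EC50 and EC80 are the concentrations giving 50% and 80% OD reduction versus no-drug controls. Triplicate, two occasions.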

[12] = test system: Candida albicans; assay: FICI in Candida albicans DAY 185 after 24 hrs in presence of fluconazole; type: functional
Method in brief: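 Checkerboard format on 24 h mature biofilms, with each biocide combined with fluconazole (0.0625 to 1,000 μg/ml). Incubation was 24 h with the combination, followed by an XTT reduction readout against no-drug controls. Fractional inhibitory concentration indices were calculated to gauge how each biocide affects fluconazole activity.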

[13] = test system: Nakaseomyces glabratus; assay: Antifungal activity against Candida glabrata 5740 assessed as decrease mature biofilm burden after 24 hrs by XTT reduction assay; type: functional, organism-based; method in brief: as §3
[14] = test system: Nakaseomyces glabratus; assay: Antifungal activity against Candida glabrata 5740 grown as planktonic cells by CLSI method; type: functional; method in brief: as §1

MIC [1] [%] | EC50 [2] [%] | EC50 [3] [%] | EC50 [4] [%] | MIC [5] [%] | MIC [9] [%] | EC50 [10] [%] | SMILES | EC80 [2] [%] | EC80 [3] [%] | EC80 [4] [%] | EC50 [6] [%] | EC80 [6] [%] | EC50 [7] [%] | EC80 [7] [%] | EC50 [8] [%] | EC80 [8] [%] | EC80 [10] [%] | EC50 [11] [%] | EC80 [11] [%] | fractional inhibitory concentration index (FICI) [12] | further results
1.5 | 6 | 6 | 13 | 1.5 | 3 | 6 | CCO [ALCOHOL] | 13 | 6 | 13 | 35 | 40 | 25 | 25 | 25 | 25 | 13 | 35 | 35 | <0.5 | EC50 [13]: 25%; EC80 [13]: 25%; MIC [14]: 3%
0.01 | 0.03 | 0.03 | 0.03 | 0.01 | 0.01 | 0.05 | CCCCCCCCCCCCOS(=O)(=O)[O-].[Na+] [SODIUM LAURYL SULFATE] | 0.05 | 0.05 | 0.03 | 0.15 | 0.15 | 0.05 | 0.1 | 0.05 | 0.1 | 0.05 | 0.05 | 0.1 | 1 | EC50 [13]: 0.05%; EC80 [13]: 0.05%; MIC [14]: 0.01%
